Shown are actives, neighbours in structure and some others; about 7.2% of the full set was active somewhere.
hDAT+cocaine – changed hDAT dopamine uptake under cocaine IC80, either direction, primary screen, cocaine antagonist project, cell-based, LLC-PK1 hDAT, [14C]-dopamine uptake, MLSMR; Sodium-dependent dopamine transporter (Homo sapiens), Q01959; LLC-PK1 hDAT cells, [14C]-dopamine uptake with cocaine IC80; actives deviate in either direction; B-score at 10 µM; 1.3% of 110,000 active; AID 449768, 2010;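 active = Z score or B-score, a plate-position-corrected score, falls beyond the plate's 99.7% confidence bounds, in either direction; inactive = both scores lie inside the 99.7% bounds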;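 also: scored against the spread of the other compound wells on the same plate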
M1 agonist – M1 muscarinic receptor agonists, primary screen, CHO-M1 cells, Fluo-4 calcium, agonist mode; Muscarinic acetylcholine receptor M1; B-score at 10 µM; 3% of 64,000 active; Fluo-4 calcium fluorescence; active compounds read high; AID 626, 2007;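 active = fluorescence rise, raw or as B-score row- and column-corrected plate score, outside the 99.7% band of its plate's samples, either direction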
M1 antag – antagonists of rat M1 muscarinic receptor | CHO-M1 cells, Fluo-4 calcium, ACh EC80 antagonist mode; active compounds read low | B-score at 10 µM | 3.4% of 64,000 active | AID 628, 2007;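 active = calcium fluorescence response, raw or row-and-column corrected B-score, differing from the plate sample mean either way at a set confidence level, mostly lower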
Target sequence (P08482 whole entry, looked up): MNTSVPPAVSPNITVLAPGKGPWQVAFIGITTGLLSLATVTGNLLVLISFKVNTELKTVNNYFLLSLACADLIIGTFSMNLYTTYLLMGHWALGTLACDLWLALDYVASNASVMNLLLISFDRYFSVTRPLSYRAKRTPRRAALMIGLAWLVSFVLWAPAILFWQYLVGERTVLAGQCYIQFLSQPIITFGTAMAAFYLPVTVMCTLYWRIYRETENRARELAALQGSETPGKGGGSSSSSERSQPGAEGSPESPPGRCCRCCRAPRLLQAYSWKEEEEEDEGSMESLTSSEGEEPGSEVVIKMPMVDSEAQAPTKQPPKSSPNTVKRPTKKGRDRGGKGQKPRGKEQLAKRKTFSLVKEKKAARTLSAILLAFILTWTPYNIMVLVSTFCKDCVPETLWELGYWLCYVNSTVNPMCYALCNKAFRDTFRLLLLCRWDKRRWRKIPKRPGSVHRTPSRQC
D1 allo mod – D1 CRE-luciferase signal change, two-sided – cell-based, HEK293 D1, dopamine EC30, D1 allosteric modulator project, primary screen. D(1A) dopamine receptor (Homo sapiens), P21728. dopamine EC30 potentiation; actives deviate in either direction. B-score at 10 µM. 5.9% of 58,000 active. AID 641, 2007;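 active = luminescence count or its row- and column-corrected plate score outside the 99.7% band of the plate's sample wells, on either side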
BAP1 block – inhibitors of BAP1 deubiquitinase, primary screen, biochemical, Ub-AMC fluorescence, kinetic; calls only at 20 µM; recombinant BAP1, Ub-AMC hydrolysis fluorescence kinetic; active compounds read low; 0.48% of 72,000 active; Ubiquitin carboxyl-terminal hydrolase BAP1 (Homo sapiens), Q92560; AID 436, 2006;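 active = activity remaining at or below 50% of control, provided the compound also passes the data quality filters; inactive = the rest, including low values that fail the filters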;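 also: 100% = DMSO wells rate and 0% = substrate alone blank rate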
HEK293 NFkB inh – inhibitors of PMA/ionomycin-induced NF-kB reporter, primary screen, antigen receptor NF-kB inhibitor project, cell-based, HEK-293 luciferase reporter, luminescence. HEK-293 NF-kB luciferase reporter. AID 465, 2006. inhibition, % at 3 µM. 0.21% of 62,000 active;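 active = inhibition above the mean of all tested compounds plus 3 SD, cut at about 40% in these data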;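 also: 0% = stimulated DMSO wells and 100% = 10 µM reference inhibitor 5653914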
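Reagent: PMA plus ionomycin mix as NF-kB-activating stimulus. Assay system: NF-kB luciferase reporter HEK-293 cells. Technique: luminescence from luciferase substrate reagent. Incubation: 1 h compound pre-incubation, 16 h PMA/ionomycin at 37 °C. Benchmarks: DMSO only as uninhibited control, 10 µM reference inhibitor as full inhibition. Repeats: tested once.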
The depositor's hits bear a star; i = inactive; . = no result given.

SMILES	hDAT+cocaine	M1 agonist	M1 antag	D1 allo mod	BAP1 block	HEK293 NFkB inh
CC(C)=CC(=O)Nc1ccc2c(c1)OCO2	-0.121	1.35	-0.0166	-5.23*	i	-10.7
CCOC(=O)N1CCC(N2Cc3cccc(C(=O)Nc4ccc(CC)cc4)c3C2=O)CC1	4.03*	.	.	.	.	.
c1ccc(OCc2nn3c(-c4ccccn4)nnc3s2)cc1	-9.39*	-0.592	-0.543	.	.	.
COc1cccc(NC(=O)c2ccc3c(c2)N(CC(=O)N2CCCCC2)C(=O)C(C)(C)O3)c1	3.11*	0.908	-0.206	-0.0239	i	12.2
COc1cc(C=Nc2c(C)n(C)n(-c3ccccc3)c2=O)ccc1OC(C)=O	.	.	.	.	i	.
CCOC(=O)c1sc(NC(=O)C(CC)Sc2nnc3c4ccccc4n(CC)c3n2)nc1C (stereo not given)	.	-0.875	0.302	4.18*	i	21.3
CC(C)CNC(=O)c1cccc(NC(=O)c2ccc(NC(=O)c3ccco3)cc2)c1	-0.317	0.603	1.44*	-0.422	i	2.2
CC1CCc2cc(F)ccc2N1C(=O)Nc1cccc(Cl)c1 (stereo not given)	.	.	.	.	i	.
O=C(NCCN1CCOCC1)NC1(C(F)(F)F)Oc2ccccc2O1	-4.71	-1.16	0.0195	1.54	.	0.0
Cc1ccc(N2C(=O)C(Cl)=C(Nc3ccccc3F)C2=O)c(C)c1	.	.	.	.	i	.
O=C(Cn1cnc([N+](=O)[O-])n1)Nc1cccc(Cl)c1	.	.	.	.	i	.
CSc1sc(C(=O)O)c2c1C(=O)CCC2	-2.34*	-1.04	0.0901	.	i	.
COc1ccc(C(C(=O)NC(C)(C)C)N(Cc2cccs2)C(=O)CCC(=O)Nc2cc(C)on2)cc1 (stereo not given)	2.96*	.	.	.	.	.
Clc1ccccc1OCc1nc(-c2ccccn2)no1	.	-0.595	-0.311	-2.34	i	-44.9
COc1cccc(-c2cc(C(=O)N3CCCCC3C)no2)c1 (stereo not given)	.	-0.112	0.89	-1.45	i	-42.3
COc1ccc(C(=O)COC(=O)C(CCCCN2C(=O)C3C4C=CC(C4)C3C2=O)N2C(=O)C3C4C=CC(C4)C3C2=O)cc1 (stereo not given)	0.0268	.	.	.	.	.
COc1ccc(OCCNS(=O)(=O)c2ccc3oc4ccccc4c3c2)cc1	-0.664	.	.	.	.	.
Cc1cc(NCCCn2ccnc2)n2ncc(-c3ccc(Cl)cc3)c2n1	4.08*	.	.	.	.	.
O=C(c1cc(-c2ccc(F)cc2)on1)N1CCCC1	.	0.824	0.835	-3.6*	i	-38.0
COC(=O)COc1ccc(Oc2cc(C)nc(SC)n2)nn1	1.32	0.047	0.553	0.0693	i	10.2
O=C(Cc1cccs1)N1CCCC(c2nc3c(nnn3Cc3cccc(Cl)c3)c(=O)[nH]2)C1 (stereo not given)	2.31*	0.755	-0.326	0.7	i	14.1
Cc1cc2nn(-c3ccccc3)nc2cc1NC(=O)COc1ccccc1	.	.	.	.	i	.
Cc1ccc(Nc2nnc(-c3cc4ccccc4oc3=O)s2)cc1	.	.	.	.	i	.
Cc1ccccc1S(=O)(=O)Cc1ccc(C(=O)NCc2cccs2)o1	-8.35*	.	.	.	.	.
CC(=O)N1CCC(N(C(=O)Nc2ccc(C)c(C)c2)C2CCCC2)CC1	0.0142	1.49	3.02*	0.495	i	1.0
SMILES	hDAT+cocaine	M1 agonist	M1 antag	D1 allo mod	BAP1 block	HEK293 NFkB inh
CCOc1cc(NC(=O)c2ccco2)c(OCC)cc1NC(=O)c1cc(OC)c(OC)c(OC)c1	0.011	2.87	-1.21	-4.97*	i	9.5
CC1=NN(c2ccccc2)C(=O)C1C(c1ccc2c(c1)OCO2)C1C(=O)N(c2ccccc2)N=C1C (stereo not given)	.	.	.	.	i	.
O=C1NCCc2c1[nH]c1c(Cl)ccc(Cl)c21	0.13	27.8*	0.195	0.349	i	22.6
CCCCOc1ccc(C)cc1CN(CCO)CCO	-0.0135	0.333	2.05*	-0.816	i	.
Cc1ccc(NC(=O)N(Cc2ccc3c(c2)OCO3)Cc2cc3cc4c(cc3[nH]c2=O)OCCO4)cc1	-0.502	0.634	-0.323	0.829	.	22.2
CC(C)c1nnc(NC(=O)c2c(O)c3cccc4c3n(c2=O)CCC4)s1	0.286	-0.259	0.393	-1.6	.	45.9*
O=C(CSc1nnnn1-c1ccc2c(c1)OCCO2)N1CCc2ccccc21	-0.000324	-0.936	0.579	0.57	i	15.7
COC(=O)CCC(=O)NNC(=O)c1ccc(Cl)cc1Cl	-4.67*	.	.	.	.	.
